Reference: ChEMBL document CHEMBL4513216, “Probing the Open Global Health Chemical Diversity Library for Multistage-Active Starting Points for Next-Generation Antimalarials” (ACS Infect Dis, 2020)

Assay: Toxicity liver stage against HepG2, at 10uM
Assay type: cell-based
Design: test concentration 10 uM, cell line HepG2-A16-CD81EGFP
Conditions: human, HepG2-A16-CD81EGFP cells; read-out: INHIBITION
Outline: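 Uninfected HepG2-A16-CD81EGFP cells, 3 × 10^3 per well, 1536-well, plated on prespotted compound at 10 μM final, parasite-free screening media added to match infected plates; puromycin 10 μM positive, DMSO 0.5% negative; run in parallel with 48 h PbLuc assay at 37 °C, 5% CO2; viability by CellTiter-Glo luminescence, normalized to controls.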

Row | SMILES | cytotoxicity at 10 µM [%]
1 | O=C(CCC(=O)Nc1nnc(C2CCCCC2)s1)NCC1CCCO1 (centres undefined) | -7.7
2 | O[C@@H]1C[C@@H](c2nc(Cc3ccccc3)no2)N(Cc2ccc(F)cc2)C1 | 0.296
3 | Cc1ccc(CNC2(Cc3cc(-c4cccc(O)c4)on3)COC2)o1 | -0.873
4 | O[C@@H]1C[C@@H](c2nc(-c3ccc(F)cc3)no2)N(C2CCOCC2)C1 | 4.51
5 | CN1Cc2ccccc2N(CC(O)C(F)(F)F)CCC1=O (centres undefined) | 0.905
6 | Cn1ccc2ccc(C(=O)N3CC[C@@]4(O)CCCC[C@H]4C3)cc21 | -46.6
7 | Cn1cc(C2SCC(=O)Nc3c2cnn3C(C)(C)C)cn1 (centres undefined) | -6.24
8 | COC[C@]12COC[C@H]1CN(C(=O)c1ccc(F)cc1C)C2 | -135
9 | CCn1cc2c(n1)CN(S(=O)(=O)c1ccc(C)cc1)CC2COC (centres undefined) | 5.77
10 | N#Cc1cccc(N2CCCC3(CN(C(=O)[C@H]4CCCO4)CCO3)C2)c1 (some centres undefined) | 3.53
11 | Cc1nc(CO[C@@H]2CN(Cc3ccco3)[C@@H]3COC[C@@H]32)cs1 | 5.66
12 | Cc1cccc(CN2CCc3ncnc(Oc4cccnc4)c3CC2)n1 | -139
13 | Cc1nc([C@H]2C[C@@H]3CCN(C(=O)c4ccnnc4)C[C@H]3O2)sc1C | 1.01
14 | O=C(Cc1ccccn1)N1CCn2cc(Cn3cncn3)nc2C1 | -129
15 | CN1CCCN(Cn2nc(-c3ccccc3F)ccc2=O)CC1 | 9.77
16 | CCOC(=O)CSc1ccc(-c2nc(C)no2)cn1 | -15.2
17 | Cc1noc(C2CCN(c3oc(C)nc3C#N)CC2)n1 | -6.32
18 | CCOC1Sc2nnc(C)n2N=C1c1ccc(Br)cc1 (centres undefined) | -2.92
19 | CCOCc1cccc(S(=O)(=O)Nc2ccn(CC)n2)c1 | 4.84
20 | CN(C)C(=O)c1cn[nH]c1C1CCCN1Cc1c[nH]cn1 (centres undefined) | -3.3
21 | O=C(c1cnco1)N1CCC(Cc2ccc3ncccc3c2)CC1 | 7.22
22 | Cc1cc(-c2cc(N)c(=O)n(CC(=O)NC3CCCC3)n2)c(C)o1 | 4.39

Row | SMILES | cytotoxicity at 10 µM [%]
23 | CC1(C(=O)N2CCN(c3ncccn3)CC2)CNCCO1 (centres undefined) | -0.79
24 | CC(=O)OCc1ccc(CN2CCCCCC2c2cc(C)no2)o1 (centres undefined) | -13.1
25 | O=C(C1CCCC1)N1CCCC(c2nc(O)cc(-c3ccncc3)n2)C1 (centres undefined) | -16.9
26 | Cc1ccc(Br)cc1NC(=O)NC1CCC2(C1)OCCO2 (centres undefined) | 15.6
27 | CCNC(=O)CN(CC)S(=O)(=O)c1c(Br)cc2[nH]c(=O)oc2c1Cl | 9.69
28 | CC(C)(C)OC(=O)N[C@H]1CCN(C(=O)c2cc(Cl)c[nH]2)C1 | -2.84
29 | CC(C)(C)OC(=O)NCCC(=O)NCC(O)c1cccc(F)c1 (centres undefined) | -2.48
30 | CC(NC(=O)N1CCC1)c1ccc(S(C)(=O)=O)cc1 (centres undefined) | -4.22
31 | Cc1ncc2c(n1)CN(Cc1cn3ccsc3n1)CC2 | -9.06
32 | O=C(O)c1csc(S(=O)(=O)Nc2c(F)cccc2-n2cccn2)c1 | -7.32
33 | O=C(c1ccoc1)N1CCN(Cc2ccccc2F)CC1 | -13.2
34 | Cc1cccc(-c2noc(CN3CCc4c(ncn4C4CC4)C3)n2)c1 | 4.95
35 | CN(Cc1nccn1C)S(=O)(=O)Cc1cccc(C#N)c1 | 4.16
36 | CN(C)S(=O)(=O)N1CCN(C(=O)c2cc(-c3ccccc3)[nH]n2)CC1 | -0.665
37 | CCN1CCN(S(=O)(=O)c2cn(C(C)C)cn2)c2ccccc21 | -4.3
38 | Cc1nccn1CCCNc1ncccc1C#N | -9.09
39 | CN(Cc1cnn(C)c1)C(=O)c1ccc(Cl)c(N2CCNC2=O)c1 | -10.8
40 | Cc1ccc(C(NCC(=O)N2CCNC(=O)C2)C(F)(F)F)cc1 (centres undefined) | -8.3
41 | COc1ccc(NC(C)c2nnnn2-c2ccccc2)cn1 (centres undefined) | 3.99
42 | COCCOCCNc1cncc(Br)c1 | -1.33
43 | Cc1cc(C(=O)Nc2ccn(CCCN3CCCC3)n2)c(C)o1 | -7.12
44 | O=C(NC1(c2cccc(F)c2)CCOCC1)c1ccoc1 | -9.41

Row | SMILES | cytotoxicity at 10 µM [%]
45 | Cc1cc(C(=O)N2CCCC(n3ccnc3C)C2)c(C)s1 (centres undefined) | -16
46 | CC1CCCN(CCNC(=O)c2cncnc2C(C)C)C1 (centres undefined) | -10.6
47 | COc1ccc(CNC(=O)NCC2CCOC2)c(C(F)(F)F)c1 (centres undefined) | -8.28
48 | CS(=O)(=O)NCc1nnc2n1CCN(Cc1nccs1)C2 | -75.7
49 | Cc1ccc(N2CCC3(CCCN(C(=O)c4cnccn4)C3)C2)nn1 (centres undefined) | 1.14
50 | CC(C)N1CCO[C@H]2CN(C(=O)c3ccc(N(C)C)cc3)C[C@H]21 | 3.19
51 | FC(F)(F)c1ccc(-c2cc(NC3CCNCC3)nc3[nH]ccc23)nc1 | -0.608
52 | Cn1cc(C(=O)N2CCC(c3nccn3Cc3ccncc3)CC2)cn1 | -0.658
53 | CCc1c(C(=O)N2CCC3(CC(=O)NC3=O)C2)csc1C (centres undefined) | 1.62
54 | CC(C)CCN1CC2(CCN(C3CCCOC3)CC2)OC1=O (centres undefined) | 6.31
55 | C=C(C)COc1ccccc1C(=O)N1CCC2(CC1)CN(C)CCN2C | -50.2
56 | Cc1cc(C(=O)N2CCC3(CCNCC3)CC2)c2cccc(C)c2n1 | -15.6
57 | CC(C)NC(=O)N1CCC(c2nccn2C(C)C)CC1 | -6.77
58 | Cc1cnccc1CN1CCN(C)C2(CCC(=O)N(CC3CC3)CC2)C1 (centres undefined) | -3.51
59 | COCCOC1CCN(C(C(=O)O)c2ccc(OC)c(F)c2)CC1 (centres undefined) | 7.42
60 | CC(=O)N1C[C@H](NS(=O)(=O)Cc2cccc(Cl)c2)[C@@H](C(C)C)C1 | -1.73
61 | Cc1nc2c(c(NCCc3nc(C)c(Cl)s3)n1)CCNCC2 | -9.28
62 | CCc1cc(NCC(O)CN2CCCC2)ncn1 (centres undefined) | 6.09
63 | O=C(Cc1ccncc1)N(CCO)CCSc1ccc(Cl)cc1 | 2.59
64 | COCC[C@]1(O)CCN(Cc2ccccn2)C[C@H]1C | -7.72
65 | O=C(c1cc(-n2cccn2)ccc1Cl)N1CCC(N2CCCC2=O)CC1 | -2.08
66 | CCn1ncc(CN2CCCC(C(=O)c3ccc(Cl)cc3)C2)c1C (centres undefined) | 0.522

Row | SMILES | cytotoxicity at 10 µM [%]
67 | Cc1cc(N2CCC(C(=O)O)(n3ccc(C(C)C)n3)CC2)nc(N)n1 | 0.445
68 | Cc1nc2c(C)cccc2cc1C(=O)N1CCC2(CCCNC2)C1 (centres undefined) | -10.3
69 | COc1ccc(NC2(C(=O)N3CCCn4cncc4C3)CCCC2)cc1 | 10.2
70 | Cc1nc(O)cc(CCNC(=O)c2ccccc2N2CCCC2)n1 | 10.4
71 | CCCn1ccnc1CN1C[C@@H](CN2CCCCC2)[C@@H](CO)C1 | 0.945
72 | CCCOC1CCCN(C(=O)c2cc(CN(CC)CC)c(CC)o2)C1 (centres undefined) | 10.1
73 | CN(C)c1nc2c(c(N3CCC(O)CC3)n1)CN(CC1CCNC1)CC2 (centres undefined) | -10.5
74 | COCC(O)CNC(=O)c1cnc(-c2ccccc2)nc1O (centres undefined) | -10.2
75 | COc1ccc(CN2CCCN(C(=O)C(C)n3ccnc3)CC2)cc1 (centres undefined) | -14.1
76 | CC(C)c1nc(C(=O)NCCn2ccnc2)nn1-c1cccc(F)c1 | -7.64
77 | COC(=O)c1ccc(N2CCN(CCC#N)C(C)C2)cc1 (centres undefined) | -11.3
78 | COc1c(CNCCNC(=O)Cc2ccc(F)cc2)c(C)nn1C | -3.09
79 | CC(O)CN1CCN(Cc2nnc(C3CC3)o2)CC1 (centres undefined) | -10
80 | CC(C)(C)c1cnc(CN2CCCC2Cn2cccn2)o1 (centres undefined) | -9.6
81 | Cn1c(C2CC2)nc2c1CCN(CCOc1ccc(C#N)cc1)C2 | -9.39
82 | COC(=O)C(c1cc(F)ccc1F)N(C)C(=O)c1cccnc1O (centres undefined) | -0.289
83 | CC(C)CCCNC(=O)Nc1ccc(F)c(C(N)=O)c1 | -2.73
84 | COCCc1noc(CN2CCCCC2Cn2nc(C)cc2C)n1 (centres undefined) | 0.962
85 | CCn1cc(C(=O)NCc2csc(Br)c2)cn1 | 4.84
86 | Cc1oc(C)c(C(=O)N2CCCN(Cc3cscn3)CC2)c1C | 6.88
87 | CC(c1nc(C2CC2)no1)N1CCN(Cc2ccsc2)CC1 (centres undefined) | 0.993
88 | CCOc1ccc(Br)cc1C1CCCCN1 (centres undefined) | 7.16

Row | SMILES | cytotoxicity at 10 µM [%]
89 | NCCc1cc(N2CCOCC2)nc(NC2CC2)n1 | 0.881
90 | Cc1cc(N2CCN(Cc3cn(C)nc3C)CC2)cc(C2CCNC2)n1 (centres undefined) | 0.39
91 | OCCN(Cc1ccncc1)CC1(c2ccc(Cl)cc2)CCCC1 | 13.8
92 | CN1CC[C@H]2OCC[C@@H](C(=O)NCc3ccco3)[C@@H]2C1 | -78
93 | Cn1cnc2c1C(COCc1ccccc1)N(Cc1ccccn1)CC2 (centres undefined) | 9.82
94 | CS(=O)(=O)N1CCOCC2(CCN(C(=O)c3cccnc3)CC2)C1 | -10.1
95 | COCC1CC2(CCN(C(=O)c3occc3C)CC2)CN1C(C)C (centres undefined) | 12
96 | CNC(=O)[C@H]1C[C@@H]2CCN(CCc3ccccc3)C[C@@H]2O1 | -81.7
97 | CN1CC(=O)N(c2cccc(F)c2)CC12CCN(Cc1cnn(C)c1)C2 (centres undefined) | -5.87
98 | CCCN1CCCn2c(nc(CNC(=O)c3ccsc3)cc2=O)C1 | 6.89
99 | c1coc(CN2CCn3c(COCC4CC4)nnc3C2)c1 | 6.28
100 | CCc1cnc(N2C[C@H]3CN(Cc4csc(C)n4)C(=O)[C@H]3C2)nc1 | 9.43
101 | Cc1nc(CN2CC3(CCN(c4ncccn4)C3)CC2=O)cs1 (centres undefined) | 5.31
102 | COCCO[C@H]1CCN(C(=O)c2ccno2)[C@H]1Cc1ccncc1 | -78.1
103 | O=S(=O)(NCC1COCc2c(-c3ccncc3)nnn2C1)C1CC1 (centres undefined) | -80.9
104 | CC(C)N1CCO[C@H]2CN(C(=O)Cc3cccs3)C[C@H]21 | 7.07
105 | CN(C)CCOCC1CN(Cc2ccoc2)Cc2nnn(C)c21 (centres undefined) | -1.53
106 | CNC(=O)CN1CCOCC2(CCCN(Cc3cccnc3)C2)C1 (centres undefined) | -6.02
107 | O=C1[C@@H]2CC[C@@H](CN(Cc3ccccc3OC(F)F)C2)N1CC1CC1 | -6.17
108 | CCCn1cc(C(=O)NC2CCC(n3cnnc3)CC2)c(C)n1 (centres undefined) | 0.642
109 | Cc1cccc(C(=O)N2C[C@@H]3CC[C@H]2CN(S(=O)(=O)N(C)C)C3)n1 | 7.4
